Experimental data from ChEMBL document CHEMBL1136003, “2-Amino-3-aroyl-4,5-alkylthiophenes: agonist allosteric enhancers at human A(1) adenosine receptors” (J Med Chem, 2002).

Assays:
[1] = target: T1, Adenosine receptor A1 (Homo sapiens) (UniProt P30542); experiment: Allosteric enhancer activity score measured by its ability to stabilize the agonist-receptor-G protein ternary complex at a concentration of 100 uM; format: functional
T1 sequence (whole entry): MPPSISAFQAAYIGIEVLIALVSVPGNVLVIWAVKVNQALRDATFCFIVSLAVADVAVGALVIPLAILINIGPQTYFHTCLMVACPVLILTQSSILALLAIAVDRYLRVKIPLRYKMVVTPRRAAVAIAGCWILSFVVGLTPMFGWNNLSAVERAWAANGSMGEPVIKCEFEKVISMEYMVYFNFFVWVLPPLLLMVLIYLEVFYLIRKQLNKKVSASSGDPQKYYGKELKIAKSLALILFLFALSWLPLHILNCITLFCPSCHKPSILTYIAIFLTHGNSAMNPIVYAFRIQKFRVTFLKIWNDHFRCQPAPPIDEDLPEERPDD
Procedure, shortened: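 Candidate enhancer added (100 µM) for 5 min, then dissociation started with 8-cyclopentyltheophylline plus GTPγS. Residual bound agonist after 10 min counted by filtration. Score = 100 × (B − Bo)/(Beq − Bo).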

[2] = target: T1, Adenosine receptor A1 (Homo sapiens); experiment: Inhibition of [3H]CPX binding to membrane of CHO-K cells stably expressing human adenosine A1 receptors.; format: cell membranes; parameters: concentration or dose not given beside the values; details: concentration not given here
Procedure, shortened: (§1)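 Triplicate assays with membranes (15 µg protein) from CHO-K cells expressing human A1AR. Buffer was 10 mM HEPES pH 7.4 with 1 mM EDTA, adenosine deaminase 1 u/mL, [3H]CPX (4 nM in membrane aliquot), and enhancer added as 200 µM in 10% DMSO. Footnote gives enhancer at 100 µM. NECA defined nonspecific binding. Incubated 3 h at room temperature, then filtered and counted.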

[3] = target: T1, Adenosine receptor A1 (Homo sapiens); experiment: Inhibition of [3H]CPX binding to CHO-K cell membrane expressing human Adenosine A1 receptor; format: cell membranes; parameters: concentration or dose not given beside the values; details: concentration not given here; procedure, shortened: as §1

Row | SMILES | AE Score [1] [%] | inhibition [2] [%] | inhibition [3] [%]
1 | Nc1sc2c(c1C(=O)c1ccc(-c3ccccc3)cc1)CCCC2 | 33 |  | 
2 | Nc1sc2c(c1C(=O)c1ccc(F)cc1)CCCC2 | 17 | 56 | 
3 | Cc1sc(N)c(C(=O)c2ccc(-c3ccccc3)cc2)c1C | 12 |  | 
4 | Nc1sc2c(c1C(=O)c1cccc(Cl)c1)CCC2 | 13 |  | 56
5 | Nc1sccc1C(=O)c1cccc(Cl)c1 | 0 |  | 
6 | Nc1sc2c(c1C(=O)c1cccc3ccccc13)CCCCC2 | 81 |  | 
7 | Cc1ccc(C(=O)c2c(N)sc3c2CCCC3)cc1 | 19 | 36 | 
8 | Nc1sccc1C(=O)c1ccccc1 | 0.2 |  | 15
9 | Nc1sc2c(c1C(=O)c1ccc(Br)cc1)CCCC2 | 83 | 61 | 
10 | CCOC(=O)c1c(N)sc2c1CCCC2 | 3.5 | 53 | 
11 | CCOC(=O)c1c(N)sc2c1CCC2 | 0.4 |  | 58
12 | Nc1sc2c(c1C(=O)c1ccc(Cl)cc1)CCC2 | 70 |  | 
13 | Nc1sc2c(c1C(=O)c1ccc(Br)cc1)CCCCC2 | 86 | 7 | 
14 | Nc1sccc1C(=O)c1ccc(Cl)c(Cl)c1 | 1.7 |  | 
15 | Nc1sc2c(c1C(=O)c1cccc(F)c1)CCCC2 | 22 |  | 35
16 | Nc1sc2c(c1C(=O)c1ccc(Cl)cc1)CCCCC2 | 65 |  | 
17 | Cc1cc(C)c(C(=O)c2c(N)sc(C)c2C)c(C)c1 | 0 |  | 
18 | Nc1sccc1C(=O)c1ccc(Br)cc1 | 0.8 |  | 
19 | Nc1sc2c(c1C(=O)c1ccccc1)CCCC2 | 19 | 42 | 
20 | Nc1sc2c(c1C(=O)c1ccc(C3CCCCC3)cc1)CCCCC2 | 77 |  | 

Row | SMILES | AE Score [1] [%] | inhibition [2] [%] | inhibition [3] [%]
21 | COc1cccc(C(=O)c2c(N)sc3c2CCCCC3)c1 | 99 | 13 | 
22 | Nc1sccc1C(=O)c1ccc2ccccc2c1 | 3.2 |  | 
23 | Nc1sc2c(c1C(=O)c1ccc(F)cc1)CCCCC2 | 22 |  | 
24 | Cc1sc(C(=O)O)c(C(=O)c2ccccc2)c1C | 0 |  | 
25 | Cc1sc(C(=O)O)c(C(=O)c2ccc(-c3ccccc3)cc2)c1C | 0 |  | 
26 | Nc1sccc1C(=O)c1ccc(F)cc1 | 0 |  | 
27 | Cc1cccc(C(=O)c2c(N)sc(C)c2C)c1 | 18 |  | 
28 | Nc1sc2c(c1C(=O)c1cccc(Br)c1)CCCCC2 | 78 | 7 | 
29 | Nc1sc2c(c1C(=O)c1ccc3ccccc3c1)CCCC2 | 86 |  | 
30 | Nc1sc2c(c1C(=O)c1cccc(Cl)c1)CCCCC2 | 65 | 10 | 
31 | Nc1sc2c(c1C(=O)c1ccc(Br)cc1)CCC2 | 62 |  | 20
32 | Nc1sccc1C(=O)c1ccc(Cl)cc1 | 0 |  | 
33 | Nc1sc2c(c1C(=O)c1cccc(I)c1)CCCCC2 | 86 |  | 
34 | Nc1sc2c(c1C(=O)c1ccc(F)cc1)CCC2 | 22 |  | 40
35 | Nc1sc2c(c1C(=O)c1ccc3ccccc3c1)CCC2 | 31 | 21 | 
36 | N#Cc1ccc(C(=O)c2c(N)sc3c2CCCC3)cc1 | 19 | 21 | 
37 | CCOC(=O)c1c(N)sc2c1CCCCC2 | 0.3 | 38 | 
38 | Cc1sc(N)c(C(=O)c2cccc(C(F)(F)F)c2)c1C | 19 |  | 42
39 | Cc1sc(C(=O)O)c(C(=O)c2cccc(C(F)(F)F)c2)c1C | 0 |  | 
40 | Nc1sccc1C(=O)c1cccc(Br)c1 | 0.2 |  | 

Row | SMILES | AE Score [1] [%] | inhibition [2] [%] | inhibition [3] [%]
41 | Nc1sc2c(c1C(=O)c1cccc(F)c1)CCC2 | 16 |  | 
42 | Cc1sc(N)c(C(=O)c2cccc(Br)c2)c1C | 16 |  | 
43 | Nc1sc2c(c1C(=O)c1ccc(I)cc1)CCCC2 | 86 | 62 | 
44 | Nc1sc2c(c1C(=O)c1ccc(C3CCCCC3)cc1)CCCC2 | 99 | 47 | 
45 | Nc1sc2c(c1C(=O)c1ccc(I)cc1)CCCCC2 | 96 | 9 | 
46 | Nc1sc2c(c1C(=O)c1cccc(Br)c1)CCC2 | 68 |  | 36
47 | Nc1sccc1C(=O)c1cccc(F)c1 | 0 |  | 
48 | COc1ccc(C(=O)c2c(N)sc3c2CCCCC3)cc1 | 85 |  | 
49 | Cc1sc(N)c(C(=O)c2cccc(Cl)c2)c1C | 14 |  | 
50 | Cc1sc(N)c(C(=O)c2cccc(F)c2)c1C | 0 |  | 
51 | Nc1sc2c(c1C(=O)c1ccccc1)CCC2 | 20 |  | 56
52 | Nc1sc2c(c1C(=O)c1cccc(Br)c1)CCCC2 | 49 |  | 49
53 | Nc1sc2c(c1C(=O)c1ccc3ccccc3c1)CCCCC2 | 75 |  | 
54 | Nc1sc2c(c1C(=O)c1ccc(-c3ccccc3)cc1)CCC2 | 38 |  | 
55 | Nc1sc2c(c1C(=O)c1ccc(-c3ccccc3)cc1)CCCCC2 | 88 |  | 
56 | Nc1sc2c(c1C(=O)c1ccc(Cl)cc1)CCCC2 | 68 | 69 | 
57 | Nc1sc2c(c1C(=O)c1cccc(Cl)c1)CCCC2 | 70 |  | 78
58 | Cc1sc(N)c(C(=O)c2ccccc2)c1C | 9 |  | 
59 | Nc1sc2c(c1C(=O)c1ccccc1)CCCCC2 | 13 | 68 | 
